Reference: ChEMBL document CHEMBL3600328, “Bayesian models trained with HTS data for predicting β-haematin inhibition and in vitro antimalarial activity” (Bioorg Med Chem, 2015)

Legend:
[1] = Inhibition of beta-hematin formation; assay type: physicochemical
Method in brief: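 NP-40 detergent-mediated β-haematin formation assay, run per an earlier-published protocol.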

Plasmodium falciparum = test: Antimalarial activity against CQ-sensitive Plasmodium falciparum NF54 assessed as inhibition of parasite growth; assay type: functional, organism-based

Compound | IC50 [1] [µM] | IC50 (Plasmodium falciparum) [µM]
CN(C)CCNc1cc(-c2ccc3ccccc3c2)nc2ccccc12 | 26 | 0.079
Cc1ccc(C(=O)C2=C(O)C(=O)N(Cc3cccnc3)[C@H]2c2ccc(Cl)c(Cl)c2)o1 | 88 | > 10
O=C(O)c1cc(-c2ccc(-c3ccccc3)cc2)nc2ccccc12 | 46 | > 10
C=C[C@H]1CN2CC[C@@H]1C[C@@H]2Cc1ccnc2ccccc12 | 66 | 0.082
COc1cc(-c2nc3cc([N+](=O)[O-])ccc3[nH]2)ccc1O | 22 | > 10
Nc1cc(O)c2ccccc2n1 | 85 | > 10
